Compound activity deposited in PubChem BioAssay by Johns Hopkins Ion Channel Center.
Compounds with a hit are over-represented: about 2.3% of the library has one in this group of screens.
TRPC6 act: activates the mouse TRPC6 cation channel. Q61143. HEK293-TRPC6 membrane potential dye fluorescence; hits give high values. B-score at 10 µM. 0.13% of 310,000 active. AID 2550;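 active = B-score of the integrated fluorescence ratio above library mean plus 3 SD, and starting fluorescence ratio within library mean plus 5 SD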;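 also: higher score means more depolarization so channel activation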
Target sequence (Q61143 whole entry, looked up): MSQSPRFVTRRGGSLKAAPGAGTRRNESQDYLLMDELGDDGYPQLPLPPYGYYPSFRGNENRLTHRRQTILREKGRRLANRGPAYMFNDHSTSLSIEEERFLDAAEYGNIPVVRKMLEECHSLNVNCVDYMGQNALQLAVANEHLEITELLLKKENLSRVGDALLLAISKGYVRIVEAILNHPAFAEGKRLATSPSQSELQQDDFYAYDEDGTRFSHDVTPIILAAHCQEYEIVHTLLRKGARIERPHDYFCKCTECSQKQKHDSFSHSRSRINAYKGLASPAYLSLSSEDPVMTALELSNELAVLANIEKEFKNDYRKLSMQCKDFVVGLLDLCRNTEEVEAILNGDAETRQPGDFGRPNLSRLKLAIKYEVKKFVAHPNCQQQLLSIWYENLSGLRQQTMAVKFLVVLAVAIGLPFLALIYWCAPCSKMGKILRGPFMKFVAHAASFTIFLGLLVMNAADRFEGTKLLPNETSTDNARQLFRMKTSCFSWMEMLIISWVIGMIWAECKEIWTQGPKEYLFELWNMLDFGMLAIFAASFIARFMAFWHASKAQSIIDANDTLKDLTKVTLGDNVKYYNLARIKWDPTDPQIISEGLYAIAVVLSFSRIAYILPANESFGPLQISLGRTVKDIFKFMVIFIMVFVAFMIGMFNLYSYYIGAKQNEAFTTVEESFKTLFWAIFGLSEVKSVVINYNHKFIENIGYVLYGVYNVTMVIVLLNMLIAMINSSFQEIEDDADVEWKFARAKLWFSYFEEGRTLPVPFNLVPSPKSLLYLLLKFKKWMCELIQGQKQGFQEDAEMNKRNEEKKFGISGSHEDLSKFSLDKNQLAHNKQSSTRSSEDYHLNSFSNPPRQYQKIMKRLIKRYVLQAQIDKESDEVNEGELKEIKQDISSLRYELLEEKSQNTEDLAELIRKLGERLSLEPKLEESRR
TRPC4 act: opens the mouse TRPC4 cation channel. 0.49% of 310,000 active. Q9QUQ5. B-score at 10 µM. AID 2237. HEK293 TRPC4beta/mu-opioid, Fluo4 calcium fluorescence; hits give high values;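 active = B-score above 5 SD of library B-scores, and initial fluorescence ratio not above library mean plus 5 SD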;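 also: positive B-score marks a calcium rise read as TRPC4 activation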
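Material: HEK293 stable line with TRPC4beta plus mu-opioid receptor; technique: Fluo4 calcium-sensitive dye fluorescence, kinetic, 1 Hz baseline; timing: Fluo4 dye loading 45 min at room temperature, 110 s recording; controls: assay buffer as low control, maximal DAMGO as high control; read-out: integrated baseline-normalised fluorescence ratio, converted to per-well B score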
TRPC4 PAM: TRPC4 (mouse) allosteric potentiation | 0.42% of 310,000 active | AID 2227 | Q9QUQ5 | B-score at 10 µM | HEK293 TRPC4beta/mu-opioid, DAMGO EC20, Fluo-4 Ca2+ flux; hits give high values;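 active = B-score of calcium response area above 5 SD of library B-scores, with initial fluorescence ratio within 5 SD of library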
TRPC6 inh: blocks the mouse TRPC6 cation channel. B-score at 10 µM. Q61143. 1.1% of 310,000 active. HEK293-TRPC6, membrane potential dye, ACh-evoked depolarization; hits give low values;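 active = B-score under library mean minus 3 SD, initial fluorescence not abnormally high, positive integrated signal ratio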;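 also: B-score derived from integrated fluorescence ratio over the kinetic read; more negative B-score means stronger inhibition of depolarization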
TRPC4 block: inhibitors of mouse TRPC4 channel. B-score at 10 µM. HEK293 TRPC4beta/mu-opioid, DAMGO-evoked Fluo4 calcium flux; hits give low values. 0.39% of 300,000 active;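 active = B-score over 3 SD under the library average, no early fluorescence shift, positive overall ratio signal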
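Signal: kinetic Fluo4 fluorescence imaging of calcium influx. Material: stable TRPC4beta/mu-opioid receptor HEK293 cells. Probe or stimulus: DAMGO in two steps, submaximal then maximal.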
TRPC4 spec 2: mouse TRPC4 off-target activity of TRPC6 inhibitors, second screen; shares compounds with TRPC6 inh; HEK293 TRPC4/MOR, membrane potential dye fluorescence; channel activated by saturating DAMGO dose; inhibition, % at 10 µM; 42% of 920 active; AID 2776;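 active = compounds whose fluorescence signal differed from control wells by over 3 SD, either direction, in both duplicate plates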
TRPC4 spec: selectivity of TRPC6 inhibitors: effect on mouse TRPC4; shares compounds with TRPC6 inh; HEK293 TRPC4/mu-opioid, membrane potential fluorescence; activity change, negative = inhibition, % at 10 µM; 61% of 920 active; AID 2777;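 active = rise or fall in signal beyond 3 SD of buffer-only wells in both replicate plates, either sign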;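 also: integrated kinetic ratio of fluorescence range over baseline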
HEK293 MPD ctr 2-1: parental HEK293 nonspecific activity of TRPC6 inhibitors, second screen; 31% of 920 active; signal change vs control, % at 10 µM; shares compounds with TRPC6 inh; parental HEK293 membrane potential dye fluorescence; maximal acetylcholine challenge after compound addition;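 active = membrane potential signal moving either way by over 3 SD of the maximum-effect control, in both duplicate plates, meaning non-specific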
HEK293 MPD ctr-1: parental HEK293 nonspecific activity of TRPC6 inhibitors. shares compounds with TRPC6 inh. parental HEK293 membrane potential dye fluorescence. membrane potential signal change, % at 10 µM. 60% of 920 active. AID 2780;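 active = membrane potential signal shifting up or down by more than 3 SD of buffer-only wells, on both duplicate plates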
HEK293 MPD ctr-2: checks TRPC6 modulator effects in parental HEK293 cells | shares compounds with TRPC6 inh | membrane potential dye fluorescence | membrane potential signal change, % at 10 µM | 51% of 2,400 active;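 active = membrane potential signal moves up or down beyond 5 SD from buffer-only wells, on both duplicate plates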
HEK293 MPD ctr 2-2: second check of TRPC6 modulator effects in parental HEK293 cells. shares compounds with TRPC6 inh. membrane potential dye fluorescence; after compound, maximal acetylcholine stimulation. inhibition, % at 10 µM. 14% of 2,400 active;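 active = membrane potential signal drops by more than 5 SD from the mean control signal, in both duplicate plates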
TRPC4 ctr mod: mouse TRPC4 off-target activity of TRPC6 modulators | HEK293 TRPC4/mu-opioid, membrane potential fluorescence | percent change from control (negative = decrease, positive = increase), % at 10 µM | 69% of 2,400 active | AID 488927 | shares compounds with TRPC6 inh;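 active = membrane potential signal moved up or down beyond 5 SD of buffer control wells, in both duplicate plates, actives on both sides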
TRPC4/MOR inh 2: mouse TRPC4 off-target activity of TRPC6 modulators, second screen; shares compounds with TRPC6 inh; HEK293 TRPC4/mu-opioid, membrane potential dye fluorescence; stimulated with maximal-effect DAMGO; inhibition, % at 10 µM; 55% of 2,400 active; AID 488928;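 active = drop in membrane potential signal beyond 5 SD of the control wells in both duplicate plates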;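 also: TRPC4 counter screen for TRPC6 hits run under conditions tuned for TRPC6 not TRPC4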
TRPC6 inh conf: mouse TRPC6 inhibitor confirmation. AID 488960. HEK293-TRPC6, membrane potential dye, ACh-evoked depolarization. shares compounds with TRPC6 inh. inhibition, % at 10 µM. 43% of 3,300 active;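 active = fluorescence ratio falls more than 5 SD below the full-stimulation control mean, in both duplicate runs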;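 also: integrated fluorescence ratio of peak minus minimum over baseline after agonist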
TRPC6 act confirm: confirmation of mouse TRPC6 activators. HEK293-TRPC6 membrane potential dye fluorescence, FDSS. activation, % at 10 µM. shares compounds with TRPC6 inh. 11% of 2,800 active;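 active = ratio signal rise beyond 5 SD above unstimulated control wells' mean, seen in both duplicate runs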
A number is an active result; i = inactive; nt = no result shown.

SMILES	TRPC6 act	TRPC4 act	TRPC4 PAM	TRPC6 inh	TRPC4 block	HEK293 MPD ctr-2	HEK293 MPD ctr 2-2	TRPC4 ctr mod	TRPC4/MOR inh 2	TRPC6 inh conf	TRPC6 act confirm	others
COC(=O)C1=C(c2cc3ccccc3o2)C[C@@H]2CC[C@H]1N2C(=O)NCCO	i	i	i	i	i	nt	nt	nt	nt	nt	nt
CN1CCc2nc3sc(C#N)c(N)c3c(-c3cccs3)c2C1	i	i	i	-9.19	i	-191.5%	i	-31.5%	34.0%	i	i
CC[N+](CC)(CC)CCCOC(=O)C(O)(c1ccccc1)C1CCCCC1 (stereo unspecified)	i	i	i	-11.8	i	nt	nt	nt	nt	97.4%	i	TRPC4 spec 2=i;TRPC4 spec=i;HEK293 MPD ctr 2-1=-39.5%;HEK293 MPD ctr-1=i
CCn1ccnc1CN1CCCC(C(=O)c2ccc(SC)cc2)C1 (stereo unspecified)	i	i	i	-5.04	i	i	i	15.0%	i	54.5%	nt
O=C(CCC(=O)N1C[C@H]2C[C@@H](C1)c1cccc(=O)n1C2)NCc1ccccc1	i	i	i	i	i	nt	nt	nt	nt	nt	nt
CN1CCC(O)(c2ccc(Cl)cc2)C(C(=O)c2ccc(Cl)cc2)C1 (stereo unspecified)	i	i	i	-5.44	i	i	i	i	35.0%	i	i
C[N+](C)(N)CCOC(=O)C(O)(c1ccccc1)C1CCCCC1 (stereo unspecified)	i	i	i	-9.56	i	nt	nt	nt	nt	89.0%	i	TRPC4 spec 2=i;TRPC4 spec=i;HEK293 MPD ctr 2-1=-39.0%;HEK293 MPD ctr-1=i
COc1cc(/C=C/[N+](=O)[O-])ccc1O	i	i	i	i	i	nt	nt	nt	nt	nt	nt
CN(C)CC#CCC(O)(c1ccccc1)C1CCCC1 (stereo unspecified)	i	i	i	i	i	nt	nt	nt	nt	nt	nt
